Assay results gathered from unrelated publications.
Target: D(2) dopamine receptor (DRD2, Homo sapiens, UniProt P14416)

SMILES | test | test system | conditions | endpoint | value
CC(C)Cn1cnc2c(N)nc3ccccc3c21 | ligand displacement, radioligand | – | 10 µM | inhibition | 14%
c1ccc(C2(N3CCCCC3)CCCCC2)cc1 | enzyme activity, inhibitor | – | 10 µM | inhibition | 18.1%
COCc1c(-c2cc3cc(C)cc(OC)c3s2)c2c(N)ncnn2c1CN1CCNC(=O)C1 | ligand displacement, radioligand | – | 10 µM | inhibition | 19%
COc1ccc(S(=O)(=O)N2CCCCC2)cc1C | ligand displacement, radioligand | – | 10 µM | inhibition | < 30%
C[C@H](C(=O)N[C@H]1COc2ccccc2[C@@H]1S(C)(=O)=O)c1ccc(F)cc1 | cell-free assay | – | 10 µM | inhibition | -3%
COc1ccc(N=Nc2ccc3[nH]cc(CCN(C)C)c3c2)cc1 | ligand displacement, radioligand | – | 10 µM | inhibition | < 50%
CCN(CC)CCCC[C@H](NC(=O)[C@H](CC(C)C)NC(=O)[C@H](C)NC(=O)[C@H](Cc1ccccc1)NC(=O)c1ccc(C(C)(C)C)cc1)C(=O)N[C@@H](CO)C(=O)OC | ligand displacement, radioligand | – | 10 µM | inhibition | 40%
COc1ccc(C(=O)NCc2cc(C(C)C)no2)cc1OC1CCN(C)CC1 | ligand displacement, radioligand | – | 10 µM | inhibition | 18%
Cc1c(N2CCNCC2)nc2ccc(Br)cc2c1C(=O)NC[C@H](CCC(=O)O)c1ccccc1Cl | ligand displacement | – | 10 µM | inhibition | 2.75%
CNc1nc2cc(OCCCCN3CCC(c4cccc(Cl)c4Cl)CC3)ccc2s1 | β-arrestin recruitment, agonist | HTLA | – | Emax | < 20%
c1ccc(C(NCCNC(c2ccccc2)c2ccccc2)c2ccccc2)cc1 | cell-free assay | – | 10 µM | inhibition | 31%
OC(c1ccc(F)cc1)C(F)(F)CCN1CCC(O)(c2ccc(Cl)cc2)CC1 (racemic) | ligand displacement, radioligand | – | 10 µM | inhibition | > 50%
N#CC1(c2ccccn2)CCN(Cc2cc(C(=O)O)c(=O)n3ccccc23)CC1 | cell-free assay | – | 10 µM | inhibition | -16.8%
Clc1ccc2c(C3CCN(CCc4c[nH]c5ccccc45)CC3)c[nH]c2c1 | ligand displacement, radioligand | – | 10 µM | inhibition | 98%
CCc1ccc(OCC(=O)N2CCN(Cc3ccc4c(c3)OCO4)CC2)c(Br)c1 | enzyme activity, inhibitor | – | 10 µM | inhibition | 23.1%
CN(CCN1CCC(OC(=O)Nc2ccccc2-c2ccccc2)CC1)C(=O)c1ccc(CN2CCC(C(N)=O)CC2)cc1 | ligand displacement, radioligand | – | 1 µM | inhibition | -8%
